# Experimental data from PubChem BioAssay AID602158 (Broad Institute, 2011).
# Inconclusive results are not listed. Active and inactive are the calls of the source.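 Rule for the calls: active = half-maximal potency at or below twice the top valid dose in every separate test run, with falling signal; inconclusive = runs disagree, or flat 30 to 70% inhibition, or poor fit; inactive = inactive in every run, including rising signal.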
# Target: Serine/threonine-protein kinase 33 (Homo sapiens) (UniProt Q9BYT3)
# Test: STK33 kinase inhibitors, potency, dose response, biochemical, ADP-Glo luminescence, dry powder, set 3 (AID 602158)
# Conditions: purified STK33, MBP phosphorylation
# In short: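 Assay system: purified STK33 kinase enzyme; Also added: MBP substrate, ATP at Km; Signal: ADP-Glo luminescence; Incubation: 15 min RT preincubation, 60 min reaction.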
# Sequence of Serine/threonine-protein kinase 33 (Homo sapiens) (Q9BYT3 whole entry, looked up): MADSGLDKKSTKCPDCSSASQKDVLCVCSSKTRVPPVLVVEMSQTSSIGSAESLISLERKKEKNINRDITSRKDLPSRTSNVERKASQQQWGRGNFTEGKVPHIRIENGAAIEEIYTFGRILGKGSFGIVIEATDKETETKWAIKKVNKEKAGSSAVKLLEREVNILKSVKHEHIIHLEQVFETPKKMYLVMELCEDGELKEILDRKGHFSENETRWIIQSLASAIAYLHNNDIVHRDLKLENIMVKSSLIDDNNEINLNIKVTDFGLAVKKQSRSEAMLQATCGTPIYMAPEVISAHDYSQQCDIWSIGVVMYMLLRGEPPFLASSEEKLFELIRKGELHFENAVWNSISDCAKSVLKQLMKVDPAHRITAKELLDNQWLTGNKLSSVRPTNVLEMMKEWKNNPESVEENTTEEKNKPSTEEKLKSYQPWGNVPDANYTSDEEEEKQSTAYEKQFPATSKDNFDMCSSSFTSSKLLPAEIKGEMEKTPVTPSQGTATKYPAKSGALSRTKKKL
row,SMILES,AC50 [µM]
1,O=c1[nH]c2ccccc2nc1-c1ccccc1NS(=O)(=O)c1ccccc1,7.25
2,O=C(Nc1ccccc1-c1nc2ccccc2[nH]c1=O)c1ccccc1,0.165
3,O=c1[nH]c2ccccc2nc1-c1ccccc1NCc1ccccn1,1.54
4,Cc1cccc(C(=O)Nc2ccccc2-c2nc3ccccc3[nH]c2=O)c1,1.55
5,Cc1ccc(C(=O)Nc2ccccc2-c2nc3ccccc3[nH]c2=O)cc1,0.763
6,O=C(Nc1ccccc1-c1nc2ccccc2[nH]c1=O)c1ccc(Cl)cc1,0.297
7,O=C(Nc1ccccc1-c1nc2ccccc2[nH]c1=O)c1ccc(Cl)s1,0.38
8,O=C(Nc1ccccc1-c1nc2ccccc2[nH]c1=O)c1ccccc1F,4.86
9,COc1cccc(C(=O)Nc2ccccc2-c2nc3ccccc3[nH]c2=O)c1,2.24
10,O=C(Nc1ccccc1-c1nc2ccccc2[nH]c1=O)c1nccs1,0.522

# Same assay, conditions: purified STK33, MBP phosphorylation, at 10 µM (top of the series)
row,SMILES,"activity change, negative = inhibition"
1,COc1ccccc1C(=O)Nc1ccccc1-c1nc2ccccc2[nH]c1=O,inactive
2,O=c1[nH]c2ccccc2nc1-c1ccccc1NCc1ccc(F)cc1,inactive
3,O=C(Nc1ccccc1-c1nc2ccccc2[nH]c1=O)c1cc2ccccc2s1,inactive
4,O=C(Nc1ccccc1-c1nc2ccccc2[nH]c1=O)C1CC1,inactive
5,O=C(Nc1ccccc1-c1nc2ccccc2[nH]c1=O)C1CCCC1,inactive
6,O=C(Nc1ccccc1-c1nc2cc3ccccc3cc2[nH]c1=O)c1cccs1,inactive
7,O=c1[nH]c2ccccc2nc1-c1ccccc1NCC1CC1,inactive
8,O=c1[nH]c2ccccc2nc1-c1ccccc1NS(=O)(=O)c1cccs1,inactive
9,O=C(Nc1ccccc1-c1nc2ccccc2[nH]c1=O)c1ccccc1Cl,inactive
10,Cc1ccccc1C(=O)Nc1ccccc1-c1nc2ccccc2[nH]c1=O,inactive
11,O=c1[nH]c2ccccc2nc1-c1ccccc1NCc1ccccc1,inactive
12,O=c1[nH]c2ccccc2nc1-c1ccccc1NS(=O)(=O)c1cccnc1,inactive
13,CC(C)C(=O)Nc1ccccc1-c1nc2ccccc2[nH]c1=O,inactive
14,O=c1[nH]c2ccccc2nc1-c1ccccc1NCc1cccnc1,inactive
